In ChEMBL document CHEMBL1165965, “Synthesis and structure-activity relationships of 1,2,3,4-tetrahydropyrido[2,3-b]pyrazines as potent and selective inhibitors of the anaplastic lymphoma kinase” (Bioorg Med Chem, 2010):

Tests used:
[1] = target: Tyrosine-protein kinase Lyn (Homo sapiens) (UniProt P07948); test: Inhibition of LYN at 1 uM
Outline: (§1)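 Single-concentration screen on the Ambit KINOMEscan platform, run against a panel of 250–400 kinases. Per-kinase inhibition was also summarized as S(90), the fraction of kinases inhibited by more than 90%.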

[2] = target: T1, Mitogen-activated protein kinase kinase kinase 15 (Homo sapiens) (UniProt Q6ZN16); test: Inhibition of MAP3K15 at 1 uM
T1 sequence (whole entry): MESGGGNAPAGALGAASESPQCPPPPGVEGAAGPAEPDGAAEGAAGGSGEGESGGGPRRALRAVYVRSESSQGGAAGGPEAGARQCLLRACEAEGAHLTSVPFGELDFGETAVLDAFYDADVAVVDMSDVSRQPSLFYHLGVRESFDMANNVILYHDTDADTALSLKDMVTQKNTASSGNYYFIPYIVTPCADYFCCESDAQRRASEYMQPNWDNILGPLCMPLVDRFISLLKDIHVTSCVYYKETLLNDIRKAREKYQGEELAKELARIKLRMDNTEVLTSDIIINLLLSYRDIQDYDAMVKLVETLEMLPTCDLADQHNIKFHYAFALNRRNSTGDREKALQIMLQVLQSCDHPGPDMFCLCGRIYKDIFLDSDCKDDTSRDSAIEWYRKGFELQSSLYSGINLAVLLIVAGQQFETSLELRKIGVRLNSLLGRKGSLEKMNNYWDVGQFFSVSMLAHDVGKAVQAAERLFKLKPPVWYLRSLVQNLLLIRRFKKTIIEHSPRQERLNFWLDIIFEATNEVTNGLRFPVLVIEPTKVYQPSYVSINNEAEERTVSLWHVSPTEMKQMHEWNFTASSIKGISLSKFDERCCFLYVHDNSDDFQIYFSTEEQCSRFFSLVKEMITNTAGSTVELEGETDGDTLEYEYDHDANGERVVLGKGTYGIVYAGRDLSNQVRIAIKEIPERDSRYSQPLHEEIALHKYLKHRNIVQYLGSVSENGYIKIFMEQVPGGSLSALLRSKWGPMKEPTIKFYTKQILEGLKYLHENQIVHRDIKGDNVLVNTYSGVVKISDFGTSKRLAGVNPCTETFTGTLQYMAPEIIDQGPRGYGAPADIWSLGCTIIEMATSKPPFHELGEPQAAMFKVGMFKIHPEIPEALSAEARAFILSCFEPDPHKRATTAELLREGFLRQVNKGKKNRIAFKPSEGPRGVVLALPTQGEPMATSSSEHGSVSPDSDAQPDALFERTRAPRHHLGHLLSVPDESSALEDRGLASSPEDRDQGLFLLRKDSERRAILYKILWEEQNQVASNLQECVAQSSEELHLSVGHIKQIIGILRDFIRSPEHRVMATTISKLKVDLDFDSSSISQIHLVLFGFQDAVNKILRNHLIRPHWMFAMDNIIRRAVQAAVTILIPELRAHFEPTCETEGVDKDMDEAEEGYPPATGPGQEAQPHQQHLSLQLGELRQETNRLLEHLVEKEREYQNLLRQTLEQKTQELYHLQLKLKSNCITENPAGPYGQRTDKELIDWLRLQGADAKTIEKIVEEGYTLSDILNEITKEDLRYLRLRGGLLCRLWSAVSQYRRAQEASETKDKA

[3] = target: T2, Mitogen-activated protein kinase kinase kinase kinase 3 (Homo sapiens) (UniProt Q8IVH8); test: Inhibition of MAP4K3 at 1 uM; outline: as §1
T2 sequence (whole entry): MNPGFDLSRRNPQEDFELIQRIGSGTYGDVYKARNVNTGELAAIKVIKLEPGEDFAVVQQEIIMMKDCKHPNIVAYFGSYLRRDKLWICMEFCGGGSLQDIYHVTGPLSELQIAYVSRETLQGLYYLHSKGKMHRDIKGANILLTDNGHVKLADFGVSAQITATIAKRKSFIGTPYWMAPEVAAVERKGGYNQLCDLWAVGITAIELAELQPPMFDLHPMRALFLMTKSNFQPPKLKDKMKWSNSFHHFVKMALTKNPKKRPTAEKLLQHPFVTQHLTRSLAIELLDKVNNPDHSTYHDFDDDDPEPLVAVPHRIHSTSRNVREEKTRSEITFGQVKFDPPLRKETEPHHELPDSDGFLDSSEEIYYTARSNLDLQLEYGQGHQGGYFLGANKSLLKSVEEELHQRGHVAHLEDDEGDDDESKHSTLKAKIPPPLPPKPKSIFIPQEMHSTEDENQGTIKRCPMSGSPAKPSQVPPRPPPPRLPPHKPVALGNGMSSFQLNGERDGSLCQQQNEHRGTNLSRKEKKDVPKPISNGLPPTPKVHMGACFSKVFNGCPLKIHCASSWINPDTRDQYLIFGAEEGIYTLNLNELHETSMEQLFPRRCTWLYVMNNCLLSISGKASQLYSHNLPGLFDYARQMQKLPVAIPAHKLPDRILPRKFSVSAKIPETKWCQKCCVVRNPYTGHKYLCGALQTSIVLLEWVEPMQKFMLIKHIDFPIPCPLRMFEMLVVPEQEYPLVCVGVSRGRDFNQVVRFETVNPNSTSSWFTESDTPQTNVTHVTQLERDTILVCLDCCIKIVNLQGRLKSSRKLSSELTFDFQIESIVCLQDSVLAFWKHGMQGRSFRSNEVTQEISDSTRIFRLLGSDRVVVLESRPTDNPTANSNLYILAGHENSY

[4] = target: Serine/threonine-protein kinase MRCK alpha (Homo sapiens) (UniProt Q5VT25); test: Inhibition of MRCKA at 1 uM
Outline: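 Kinase-panel screen using KINOMEscan technology, with 250–400 kinases per panel. Each compound was tested at a single concentration, and inhibition of each kinase was recorded. Selectivity was summarised as S(90), the fraction of kinases inhibited by more than 90%.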

[5] = target: Ribosomal protein S6 kinase alpha-5 (Homo sapiens) (UniProt O75582); test: Inhibition of RPS6KA5 N-terminal domain1 at 1 uM
[6] = tested on: Tyrosine-protein kinase ABL1 (Homo sapiens), P00519 [Q252H]; test: Inhibition of ABL1 Q252H mutant at 1 uM
Outline: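 Ambit KINOMEscan screen at a single concentration across a 250–400 kinase panel, recorded as percent inhibition. Selectivity was expressed as S(90), the fraction of kinases inhibited >90%.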

[7] = target: Receptor tyrosine-protein kinase erbB-3 (Homo sapiens) (UniProt P21860); test: Inhibition of ERBB3 at 1 uM
[8] = target: Homeodomain-interacting protein kinase 2 (Homo sapiens) (UniProt Q9H2X6); test: Inhibition of HIPK2 at 1 uM
Chain of Homeodomain-interacting protein kinase 2 (Homo sapiens) (Q9H2X6 whole entry, looked up): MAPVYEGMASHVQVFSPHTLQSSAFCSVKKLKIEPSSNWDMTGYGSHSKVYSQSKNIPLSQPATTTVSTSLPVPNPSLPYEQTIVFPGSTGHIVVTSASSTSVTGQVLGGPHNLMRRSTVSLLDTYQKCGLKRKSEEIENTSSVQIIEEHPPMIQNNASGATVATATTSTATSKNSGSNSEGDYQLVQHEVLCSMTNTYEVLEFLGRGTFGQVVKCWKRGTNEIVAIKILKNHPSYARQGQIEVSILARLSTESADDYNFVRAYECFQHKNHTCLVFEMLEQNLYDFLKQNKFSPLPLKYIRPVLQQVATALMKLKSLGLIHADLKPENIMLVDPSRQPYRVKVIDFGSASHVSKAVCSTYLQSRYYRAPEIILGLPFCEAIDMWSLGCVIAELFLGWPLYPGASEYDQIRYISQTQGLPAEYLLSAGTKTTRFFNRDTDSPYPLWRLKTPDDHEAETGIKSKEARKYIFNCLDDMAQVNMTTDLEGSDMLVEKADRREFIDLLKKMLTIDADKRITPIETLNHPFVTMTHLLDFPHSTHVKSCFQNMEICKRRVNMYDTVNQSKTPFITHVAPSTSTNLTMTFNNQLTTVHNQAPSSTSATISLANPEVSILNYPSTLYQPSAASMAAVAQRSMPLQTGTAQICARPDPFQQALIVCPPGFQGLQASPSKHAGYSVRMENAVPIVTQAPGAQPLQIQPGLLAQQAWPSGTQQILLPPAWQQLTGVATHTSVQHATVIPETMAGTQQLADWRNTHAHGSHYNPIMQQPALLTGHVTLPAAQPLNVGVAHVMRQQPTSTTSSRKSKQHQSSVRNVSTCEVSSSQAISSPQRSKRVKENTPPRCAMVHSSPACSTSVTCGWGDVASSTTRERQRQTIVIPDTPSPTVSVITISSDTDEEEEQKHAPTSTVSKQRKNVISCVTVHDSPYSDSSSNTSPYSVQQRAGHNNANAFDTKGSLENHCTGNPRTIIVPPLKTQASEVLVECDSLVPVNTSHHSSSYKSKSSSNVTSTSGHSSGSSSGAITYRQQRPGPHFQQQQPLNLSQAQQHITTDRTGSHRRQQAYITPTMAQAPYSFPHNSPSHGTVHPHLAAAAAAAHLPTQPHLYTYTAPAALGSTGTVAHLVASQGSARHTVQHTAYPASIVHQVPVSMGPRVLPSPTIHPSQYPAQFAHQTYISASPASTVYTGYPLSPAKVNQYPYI

Chain of Ribosomal protein S6 kinase alpha-5 (Homo sapiens) (O75582 whole entry, looked up, the tested form may be a part): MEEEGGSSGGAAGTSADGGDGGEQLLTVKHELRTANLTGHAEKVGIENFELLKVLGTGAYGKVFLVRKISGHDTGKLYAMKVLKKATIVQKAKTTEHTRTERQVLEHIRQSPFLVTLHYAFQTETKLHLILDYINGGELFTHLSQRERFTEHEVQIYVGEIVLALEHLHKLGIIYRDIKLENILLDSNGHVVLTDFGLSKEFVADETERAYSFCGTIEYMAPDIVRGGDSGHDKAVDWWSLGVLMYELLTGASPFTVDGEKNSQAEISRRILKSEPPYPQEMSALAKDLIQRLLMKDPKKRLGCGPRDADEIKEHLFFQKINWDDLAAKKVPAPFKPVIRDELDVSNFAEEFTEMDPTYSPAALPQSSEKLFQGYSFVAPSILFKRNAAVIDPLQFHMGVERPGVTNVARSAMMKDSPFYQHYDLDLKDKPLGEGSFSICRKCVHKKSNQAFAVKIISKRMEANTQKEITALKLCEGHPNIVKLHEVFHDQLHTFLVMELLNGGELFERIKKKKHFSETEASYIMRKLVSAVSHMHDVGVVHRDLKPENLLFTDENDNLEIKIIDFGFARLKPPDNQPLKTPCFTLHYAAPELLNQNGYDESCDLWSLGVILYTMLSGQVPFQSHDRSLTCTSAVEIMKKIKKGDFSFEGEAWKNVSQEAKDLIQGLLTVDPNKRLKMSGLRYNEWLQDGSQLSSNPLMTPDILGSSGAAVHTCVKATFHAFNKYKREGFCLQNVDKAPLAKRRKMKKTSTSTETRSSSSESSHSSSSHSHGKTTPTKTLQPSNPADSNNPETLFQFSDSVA
Chain of Receptor tyrosine-protein kinase erbB-3 (Homo sapiens) (P21860 whole entry): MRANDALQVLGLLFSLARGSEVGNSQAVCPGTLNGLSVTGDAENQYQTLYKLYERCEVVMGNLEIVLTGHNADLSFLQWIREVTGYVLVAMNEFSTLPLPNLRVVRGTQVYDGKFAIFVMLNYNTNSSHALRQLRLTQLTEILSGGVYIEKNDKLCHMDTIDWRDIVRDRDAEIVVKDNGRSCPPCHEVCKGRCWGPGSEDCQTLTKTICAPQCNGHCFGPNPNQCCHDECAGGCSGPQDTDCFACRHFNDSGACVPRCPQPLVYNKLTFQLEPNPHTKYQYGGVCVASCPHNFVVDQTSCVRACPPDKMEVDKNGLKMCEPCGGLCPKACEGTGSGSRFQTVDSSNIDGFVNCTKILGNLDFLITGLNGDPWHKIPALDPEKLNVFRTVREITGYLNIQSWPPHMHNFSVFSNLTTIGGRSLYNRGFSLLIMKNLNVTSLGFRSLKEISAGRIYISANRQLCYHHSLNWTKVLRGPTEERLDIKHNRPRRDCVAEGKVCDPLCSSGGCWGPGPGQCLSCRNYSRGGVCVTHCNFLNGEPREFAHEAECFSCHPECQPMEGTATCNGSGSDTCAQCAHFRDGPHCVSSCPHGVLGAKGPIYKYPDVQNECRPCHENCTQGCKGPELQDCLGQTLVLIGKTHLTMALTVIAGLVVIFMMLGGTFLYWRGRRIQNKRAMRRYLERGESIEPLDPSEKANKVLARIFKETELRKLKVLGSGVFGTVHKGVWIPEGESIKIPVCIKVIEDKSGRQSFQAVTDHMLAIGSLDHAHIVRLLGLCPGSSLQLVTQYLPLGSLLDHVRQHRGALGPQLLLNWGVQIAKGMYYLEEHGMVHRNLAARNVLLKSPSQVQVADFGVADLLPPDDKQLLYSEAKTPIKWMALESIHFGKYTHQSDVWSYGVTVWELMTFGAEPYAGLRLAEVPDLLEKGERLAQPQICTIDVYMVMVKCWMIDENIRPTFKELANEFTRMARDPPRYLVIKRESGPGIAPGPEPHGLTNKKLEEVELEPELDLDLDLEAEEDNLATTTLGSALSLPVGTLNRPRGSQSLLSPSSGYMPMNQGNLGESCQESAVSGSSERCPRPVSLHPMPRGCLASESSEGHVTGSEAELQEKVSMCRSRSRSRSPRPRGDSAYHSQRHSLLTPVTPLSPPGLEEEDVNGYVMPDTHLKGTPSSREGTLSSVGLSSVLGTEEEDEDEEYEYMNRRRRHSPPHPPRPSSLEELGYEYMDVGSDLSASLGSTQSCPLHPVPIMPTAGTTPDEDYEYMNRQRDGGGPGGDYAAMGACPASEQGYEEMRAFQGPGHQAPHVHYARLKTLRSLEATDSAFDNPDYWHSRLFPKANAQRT
Chain of Serine/threonine-protein kinase MRCK alpha (Homo sapiens) (Q5VT25 whole entry): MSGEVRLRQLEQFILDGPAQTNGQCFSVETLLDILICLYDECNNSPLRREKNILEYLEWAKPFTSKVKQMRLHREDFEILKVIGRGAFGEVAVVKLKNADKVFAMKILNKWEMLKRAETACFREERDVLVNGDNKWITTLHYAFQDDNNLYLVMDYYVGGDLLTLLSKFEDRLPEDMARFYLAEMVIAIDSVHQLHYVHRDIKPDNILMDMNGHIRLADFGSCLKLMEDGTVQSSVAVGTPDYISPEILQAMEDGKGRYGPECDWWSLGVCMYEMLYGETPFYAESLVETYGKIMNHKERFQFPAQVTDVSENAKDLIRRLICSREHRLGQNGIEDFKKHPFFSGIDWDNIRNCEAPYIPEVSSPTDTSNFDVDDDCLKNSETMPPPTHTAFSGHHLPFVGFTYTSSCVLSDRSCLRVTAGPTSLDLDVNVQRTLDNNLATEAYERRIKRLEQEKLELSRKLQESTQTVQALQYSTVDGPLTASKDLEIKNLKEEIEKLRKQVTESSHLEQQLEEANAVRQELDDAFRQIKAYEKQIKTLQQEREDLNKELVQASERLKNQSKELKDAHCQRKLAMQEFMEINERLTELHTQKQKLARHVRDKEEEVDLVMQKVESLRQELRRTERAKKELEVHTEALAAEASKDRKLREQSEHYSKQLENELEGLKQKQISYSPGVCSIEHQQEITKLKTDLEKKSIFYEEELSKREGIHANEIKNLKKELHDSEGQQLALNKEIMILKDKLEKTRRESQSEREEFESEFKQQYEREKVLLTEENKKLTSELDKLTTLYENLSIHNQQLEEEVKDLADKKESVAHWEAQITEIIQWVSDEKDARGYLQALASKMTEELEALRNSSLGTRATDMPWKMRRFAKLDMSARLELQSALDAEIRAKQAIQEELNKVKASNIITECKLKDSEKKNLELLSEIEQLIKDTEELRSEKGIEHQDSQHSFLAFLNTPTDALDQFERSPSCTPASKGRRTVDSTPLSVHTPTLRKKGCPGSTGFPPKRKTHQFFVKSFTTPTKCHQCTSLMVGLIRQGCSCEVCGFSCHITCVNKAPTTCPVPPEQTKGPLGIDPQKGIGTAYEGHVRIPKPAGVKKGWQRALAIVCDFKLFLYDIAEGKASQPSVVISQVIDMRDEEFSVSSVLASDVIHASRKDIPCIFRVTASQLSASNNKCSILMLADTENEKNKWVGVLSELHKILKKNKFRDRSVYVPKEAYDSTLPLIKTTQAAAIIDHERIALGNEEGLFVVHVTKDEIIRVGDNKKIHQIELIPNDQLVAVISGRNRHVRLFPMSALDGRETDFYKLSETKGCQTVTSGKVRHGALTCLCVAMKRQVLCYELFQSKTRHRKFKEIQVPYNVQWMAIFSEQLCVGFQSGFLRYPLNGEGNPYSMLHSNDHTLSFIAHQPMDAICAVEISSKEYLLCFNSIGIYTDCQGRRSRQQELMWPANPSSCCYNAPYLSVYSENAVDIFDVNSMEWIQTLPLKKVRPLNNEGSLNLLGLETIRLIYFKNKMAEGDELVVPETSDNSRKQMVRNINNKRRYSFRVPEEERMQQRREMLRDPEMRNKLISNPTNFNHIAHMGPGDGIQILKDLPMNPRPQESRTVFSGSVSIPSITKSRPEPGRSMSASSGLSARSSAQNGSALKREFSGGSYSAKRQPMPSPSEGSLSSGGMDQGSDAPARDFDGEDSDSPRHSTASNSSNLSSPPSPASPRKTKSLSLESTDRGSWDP

SMILES	inhibition [1]	inhibition [2]	inhibition [3]	inhibition [4]	inhibition [5]	inhibition [6]	inhibition [7]	inhibition [8]
O=C(c1ccc(-c2cnc3c(c2)N(Cc2cc(Cl)ccc2C(F)(F)F)CCN3)cc1)N1CCC(N2CCCC2)CC1	< 50%		< 50%	< 50%	< 50%	63%		
O=C(c1ccc(-c2cnc3c(c2)N(Cc2cc(Cl)ccc2C(F)(F)F)CCN3)cc1)N1CCCCC1	< 50%		< 50%	< 50%	< 50%	< 50%		
COC1CCN(C(=O)c2ccc(-c3cnc4c(c3)N(Cc3cc(Cl)ccc3C(F)(F)F)CCN4)cc2)CC1	< 50%		< 50%	< 50%	< 50%	< 50%		
O=C(O)c1ccc(-c2cnc3c(c2)N(Cc2cc(Cl)ccc2C(F)(F)F)CCN3)cc1	< 50%		< 50%	< 50%	< 50%	< 50%		
FC(F)(F)c1ccc(Cl)cc1CN1CCNc2ncc(-c3ccnc(N4CCNCC4)c3)cc21	< 50%	< 50%	70%	< 50%	< 50%	< 50%	< 50%	< 50%

Next, values leading:

inhibition [1]	inhibition [2]	inhibition [3]	inhibition [4]	inhibition [5]	inhibition [6]	inhibition [7]	inhibition [8]	SMILES
< 50%	< 50%	< 50%	< 50%	< 50%	< 50%	< 50%	< 50%	CN1CCN(c2ccc(-c3cnc4c(c3)N(Cc3cc(F)ccc3F)CCN4)cn2)CC1
< 50%	< 50%	91%	< 50%	< 50%	72%	< 50%	< 50%	CN1CCN(c2ccc(-c3cnc4c(c3)N(Cc3c(F)ccc(F)c3Cl)CCN4)cn2)CC1
< 50%	< 50%	< 50%	< 50%	< 50%	< 50%	< 50%	< 50%	CC(=O)N1CCN(c2cc(-c3cnc4c(c3)N(Cc3cc(Cl)ccc3C(F)(F)F)CCN4)ccn2)CC1
< 50%	< 50%	< 50%	< 50%	< 50%	< 50%	< 50%	< 50%	CN1CCN(c2ccc(-c3cnc4c(c3)N(Cc3cc(Cl)ccc3C(F)(F)F)CCN4)cn2)CC1
< 50%	< 50%	< 50%	< 50%	< 50%	< 50%	< 50%	< 50%	CN1CCN(c2ccc(-c3cnc4c(c3)N(Cc3cc(Cl)ccc3Cl)CCN4)cn2)CC1
